Only some compounds are listed: those with a hit (about 4.1% of all), similar ones and a draw of the others.
CHOP UPR activ = activators of apoptotic arm of unfolded protein response (CHOP); CHO-CHOP luciferase reporter, UPR activation, luminescence; percent of tunicamycin response over DMSO baseline; activation, % at 10 µM; hit rate 0.34% among 330,000; AID 449763;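 active = at 10 µM dose, activation of 40% or more, normalized to positive control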;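 note: 100% = tunicamycin at 10 µg/mL and 0% = DMSO alone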
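System: CHO CHOP reporter cells. Amount: 500 cells per well. Buffer or medium: F12 medium, 10% FBS. Compound dosing: one dose, 10 µM in 0.5% DMSO. Incubation: 6 h compound exposure at 37 °C after overnight seeding. Technique: Steady-Glo luciferase luminescence. Benchmarks: tunicamycin and DMSO controls.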
Mdm2 MdmX PPI = disrupts the human Mdm2-MdmX interaction. O15151+Q00987. SaOS-2 split-luciferase Mdm2/MdmX complementation, luminescence. inhibition, % at 8 µM. hit rate 3% among 330,000;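 active = inhibition of at least 50% at 8 µM in the primary screen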
Target sequence (O15151 whole entry, looked up): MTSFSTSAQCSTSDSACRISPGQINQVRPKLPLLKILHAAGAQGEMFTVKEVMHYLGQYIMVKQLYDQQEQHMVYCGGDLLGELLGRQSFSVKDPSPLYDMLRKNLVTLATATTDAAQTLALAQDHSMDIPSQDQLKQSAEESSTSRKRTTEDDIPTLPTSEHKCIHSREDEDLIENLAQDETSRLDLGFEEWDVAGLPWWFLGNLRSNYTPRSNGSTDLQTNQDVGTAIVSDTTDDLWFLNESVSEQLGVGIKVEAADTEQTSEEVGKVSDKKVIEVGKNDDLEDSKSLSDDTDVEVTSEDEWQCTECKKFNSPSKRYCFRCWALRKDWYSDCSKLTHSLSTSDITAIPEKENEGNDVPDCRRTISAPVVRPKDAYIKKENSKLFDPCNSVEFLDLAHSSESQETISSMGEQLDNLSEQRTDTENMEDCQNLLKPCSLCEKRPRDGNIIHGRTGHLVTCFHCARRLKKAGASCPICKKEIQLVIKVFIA
Target sequence (Q00987 whole entry, looked up): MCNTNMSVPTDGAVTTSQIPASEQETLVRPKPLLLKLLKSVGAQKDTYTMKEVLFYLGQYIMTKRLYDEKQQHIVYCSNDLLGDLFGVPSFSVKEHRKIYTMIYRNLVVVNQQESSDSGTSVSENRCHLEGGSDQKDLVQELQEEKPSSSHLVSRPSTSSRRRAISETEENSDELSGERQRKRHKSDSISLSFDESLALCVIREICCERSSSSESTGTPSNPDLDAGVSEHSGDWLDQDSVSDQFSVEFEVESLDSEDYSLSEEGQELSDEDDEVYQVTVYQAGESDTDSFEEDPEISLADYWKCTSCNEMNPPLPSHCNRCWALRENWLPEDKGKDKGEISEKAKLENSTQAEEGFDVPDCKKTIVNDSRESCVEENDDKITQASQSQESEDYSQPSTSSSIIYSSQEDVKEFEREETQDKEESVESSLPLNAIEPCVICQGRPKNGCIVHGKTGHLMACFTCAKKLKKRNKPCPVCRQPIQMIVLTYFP
UBC13 inh = blocks human UBC13 polyubiquitin chain formation; inhibition, % at 20 µM; P61088; TR-FRET; AID 485273; hit rate 0.47% among 330,000; in the data active = inhibition above about 45%, passing the limit was not always enough
Apaf-1 inh = human Apaf-1 inhibition. O14727. reconstituted apoptosome caspase-3 activity, DEVD-Rh110 fluorescence. inhibition, % at 20 µM. hit rate 0.71% among 330,000. AID 489030; active = inhibition of at least 40% at 20 µM;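 note: plate controls were DMSO wells for no effect and DEVD-CHO caspase inhibitor wells for full effect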
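Medium: Hepes buffer, pH 7.5 / System: biochemical Apaf-1 apoptosome reconstitution / Measured by: Rh110 fluorescence, excitation 480 nm, emission 540 nm / Times: compound with Apaf-1, dATP, procaspase-3 30 min, then 50 min reaction, room temperature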
XBP1 UPR activ = adaptive UPR (XBP1) activation. CHO-XBP1 luciferase reporter, IRE1-XBP1 UPR activation, luminescence; percent of tunicamycin response, DMSO as zero. activation, % at 20 µM. hit rate 0.33% among 330,000. AID 463104;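 active = versus positive control, 20 µM dose yields 30% or more activation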;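 note: 100% = tunicamycin at 10 µg/mL and 0% = DMSO only wells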
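Signal: luciferase luminescence; Assay system: CHO-XBP1 luciferase reporter cells; Amount: one thousand reporter cells per well; Dosing: 20 µM single concentration, DMSO 1%; Benchmarks: high control tunicamycin 10 µg/mL final, low control DMSO vehicle only; Schedule: 6 h compound exposure at 37 °C, 5% CO2; Evaluation: percent activation relative to tunicamycin reference.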
Apaf-1 inh conf = Apaf-1 inhibition, single-dose confirmed. hit rate 25% among 1,800. inhibition, % at 20 µM. reconstituted apoptosome, caspase-3 DEVD-Rh110 fluorescence. shares compounds with Apaf-1 inh;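 active = mean inhibition of at least 40% at 20 µM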;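 note: plate controls were DMSO wells for no effect and DEVD-CHO caspase inhibitor control wells for full effect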
Rh110 interf inh = counter-screen for Apaf-1 inhibitors: fluorescence interference | shares compounds with Apaf-1 inh | Rh110 fluorescence interference, quenched caspase reaction | activation (fluorescence interference), % at 20 µM | 1,800 tested, under 10 active | AID 504615;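 active = signal rise of 40% or more at 20 µM, treated as a fluorescence artifact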
Apaf1 inh interf = Apaf-1 inhibitor counter-screen fluorescence artifact; shares compounds with Apaf-1 inh; 460 tested, under 10 active; fluorescence interference counterscreen, Apaf-1 assay format; IC50, µM; call rule not given here
* marks the source's active call; other numbers are inactive results.

`Cc1ccc2nc(NC(=O)c3ccccc3F)sc2c1` gave CHOP UPR activ 2, Mdm2 MdmX PPI -143, UBC13 inh 19, Apaf-1 inh -6 and XBP1 UPR activ -8.
Screening CCOc1cc(/C=N/NC(=O)c2c(-c3ccccc3)noc2C)ccc1O returned CHOP UPR activ 0, Mdm2 MdmX PPI 3, UBC13 inh 3, Apaf-1 inh -8 and XBP1 UPR activ -1.
Screening CCOc1ccc(/C=C2\SC(=S)N(CCC(=O)Nc3ccccc3C(=O)O)C2=O)cc1 returned CHOP UPR activ 1, Mdm2 MdmX PPI 6, UBC13 inh -13, Apaf-1 inh 23 and XBP1 UPR activ -1.
`O=C(O)CC1S/C(=N/N=C/c2ccc(-c3ccc(Cl)cc3[N+](=O)[O-])o2)NC1=O` (stereo unspecified) gave CHOP UPR activ 0, Mdm2 MdmX PPI 8, UBC13 inh -48, Apaf-1 inh 52*, XBP1 UPR activ -2, Apaf-1 inh conf 29 and Rh110 interf inh 5.
Screening COc1ccc(N2C(=O)c3ccccc3C2=O)cc1 returned CHOP UPR activ 2, Mdm2 MdmX PPI 9, UBC13 inh -8, Apaf-1 inh -8 and XBP1 UPR activ -1.
For CCCOc1cc(NCc2ccccc2)c2ncn(C(C)C)c2c1 the results were CHOP UPR activ 3, Mdm2 MdmX PPI 34, UBC13 inh 25, Apaf-1 inh 44*, XBP1 UPR activ -4, Apaf-1 inh conf 54*, Rh110 interf inh 22 and Apaf1 inh interf >100.
Screening CSc1ccc(/C=N/NC(=O)CNc2cccc3ccccc23)cc1 returned CHOP UPR activ -1, Mdm2 MdmX PPI 27, UBC13 inh -60, Apaf-1 inh 86*, XBP1 UPR activ -1, Apaf-1 inh conf 16 and Rh110 interf inh -3.
CC1CCN(C2=C(NS(=O)(=O)c3ccc(Br)cc3)C(=O)c3ccccc3C2=O)CC1 was read as CHOP UPR activ 5, Mdm2 MdmX PPI -20, UBC13 inh -91, Apaf-1 inh 54*, XBP1 UPR activ -1, Apaf-1 inh conf 26 and Rh110 interf inh -3.
COc1ccccc1C(=O)Nc1ccc(Oc2nnc(-c3ccc(C)cc3)c3ccccc23)cc1 was read as CHOP UPR activ 2, Mdm2 MdmX PPI 48, UBC13 inh -18, Apaf-1 inh 40*, XBP1 UPR activ -6, Apaf-1 inh conf 8 and Rh110 interf inh 6.
Screening O=C1Nc2cc(Cl)c(Cl)cc2N(O)N1c1cccc(Cl)c1 returned CHOP UPR activ 0, Mdm2 MdmX PPI 10, UBC13 inh 2, Apaf-1 inh 44*, XBP1 UPR activ 0, Apaf-1 inh conf 13 and Rh110 interf inh -2.
Screening COc1cccc(NC(=O)COC(=O)/C=C/c2c(C)nn(-c3ccccc3)c2C)c1 returned CHOP UPR activ 1, Mdm2 MdmX PPI -3, UBC13 inh -2, Apaf-1 inh 10 and XBP1 UPR activ -2.
COc1ccc(N(CC(=O)NC2CCCCC2)S(=O)(=O)c2cccs2)cc1 was read as CHOP UPR activ 2, Mdm2 MdmX PPI 0, UBC13 inh 4, Apaf-1 inh -4 and XBP1 UPR activ 2.
For Cn1cnnc1SCC(=O)NC1CC1 the results were CHOP UPR activ -1, Mdm2 MdmX PPI 5, UBC13 inh 14, Apaf-1 inh -8 and XBP1 UPR activ -4.
`Cc1sc(NC(=O)CSC2=NCCS2)nc1-c1ccccc1` gave CHOP UPR activ 1, Mdm2 MdmX PPI 30, UBC13 inh 4, Apaf-1 inh 4 and XBP1 UPR activ 2.
`O=C(NCc1ccccc1)c1ccc2nc(-c3ccco3)c(-c3ccco3)nc2c1` gave CHOP UPR activ 3, Mdm2 MdmX PPI 19, UBC13 inh -24, Apaf-1 inh 65*, XBP1 UPR activ -1, Apaf-1 inh conf 28 and Rh110 interf inh 6.
`O=C(Cc1c(F)cccc1Cl)NNC(=O)Nc1ccc2c(c1)OCO2` gave CHOP UPR activ 1, Mdm2 MdmX PPI 25, UBC13 inh 2, Apaf-1 inh 1 and XBP1 UPR activ -7.
For CCCCNC(=O)c1sc(=S)n2c1[nH]c(=O)c1ccccc12 the results were CHOP UPR activ 0, Mdm2 MdmX PPI 24, UBC13 inh -15, Apaf-1 inh 3 and XBP1 UPR activ 0.
Cc1ccc(CN2CCCN(C)CC2)c(C)c1 was read as CHOP UPR activ -1, Mdm2 MdmX PPI -28, UBC13 inh 4, Apaf-1 inh -14 and XBP1 UPR activ -4.
O=C1C(C2=C(O)c3ccccc3C2=O)=Nc2ccccc21 was read as CHOP UPR activ 11, Mdm2 MdmX PPI 21, UBC13 inh -94, Apaf-1 inh 66*, XBP1 UPR activ 5, Apaf-1 inh conf 99*, Rh110 interf inh 12 and Apaf1 inh interf >100.
CCCCOc1ccc(C(=O)NCC(=O)NC2CCN(Cc3ccccc3)CC2)cc1 was read as CHOP UPR activ 6, Mdm2 MdmX PPI 26, UBC13 inh 10, Apaf-1 inh 17 and XBP1 UPR activ -2.
`Cn1ncc2c(NCc3ccccc3)ncnc21` gave CHOP UPR activ 1, Mdm2 MdmX PPI -21, UBC13 inh 2, Apaf-1 inh -2 and XBP1 UPR activ 2.
For CC(C)COc1ccc(C(=O)Nc2scc(-c3ccc(Cl)cc3Cl)c2C(N)=O)cc1 the results were CHOP UPR activ -1, Mdm2 MdmX PPI 31, UBC13 inh 29, Apaf-1 inh 45*, XBP1 UPR activ -1, Apaf-1 inh conf 20 and Rh110 interf inh 8.
CC1=NN(c2ccc(S(=O)(=O)O)cc2C)C(=O)C1 was read as CHOP UPR activ -1, Mdm2 MdmX PPI 18, UBC13 inh -6, Apaf-1 inh 51*, XBP1 UPR activ 1, Apaf-1 inh conf 19 and Rh110 interf inh 14.
CCCCC[n+]1ccn(C2=C([O-])c3ccccc3C(=O)/C2=N\S(=O)(=O)c2ccc(Br)cc2)c1 was read as CHOP UPR activ 12, Mdm2 MdmX PPI 45, UBC13 inh -115, Apaf-1 inh 61*, XBP1 UPR activ -3, Apaf-1 inh conf 43*, Rh110 interf inh 4 and Apaf1 inh interf >100.
CCOC(=O)c1c(C)oc2c1cc(O)c1ccccc12 was read as CHOP UPR activ 5, Mdm2 MdmX PPI -199, UBC13 inh -3, Apaf-1 inh 16 and XBP1 UPR activ 4.
Screening COc1cccc2cc(-c3nc4ccccc4[nH]3)c(=O)oc12 returned CHOP UPR activ 0, Mdm2 MdmX PPI -79, UBC13 inh -19, Apaf-1 inh -7 and XBP1 UPR activ -4.
